Results from ChEMBL document CHEMBL1148642, “(2S,3S)-3-Amino-4-(3,3-difluoropyrrolidin-1-yl)-N,N-dimethyl-4-oxo-2-(4-[1,2,4]triazolo[1,5-a]-pyridin-6-ylphenyl)butanamide: a selective alpha-amino amide dipeptidyl peptidase IV inhibitor for the treatment of type 2 diabetes” (J Med Chem, 2006).
pIC50: −log10 of the molar value.

Key:
Xaa-Pro aminopeptidase 1 = Xaa-Pro aminopeptidase 1 (Homo sapiens, UniProt Q9NQW7); test: Inhibition of aminopeptidase P
Dipeptidyl peptidase 2 = Dipeptidyl peptidase 2 (Homo sapiens, UniProt Q9UHL4); test: Inhibition of QPP
Xaa-Pro dipeptidase = target: T1, Xaa-Pro dipeptidase (Homo sapiens, UniProt P12955); test: Inhibition of prolidase
T1 sequence (P12955 whole entry): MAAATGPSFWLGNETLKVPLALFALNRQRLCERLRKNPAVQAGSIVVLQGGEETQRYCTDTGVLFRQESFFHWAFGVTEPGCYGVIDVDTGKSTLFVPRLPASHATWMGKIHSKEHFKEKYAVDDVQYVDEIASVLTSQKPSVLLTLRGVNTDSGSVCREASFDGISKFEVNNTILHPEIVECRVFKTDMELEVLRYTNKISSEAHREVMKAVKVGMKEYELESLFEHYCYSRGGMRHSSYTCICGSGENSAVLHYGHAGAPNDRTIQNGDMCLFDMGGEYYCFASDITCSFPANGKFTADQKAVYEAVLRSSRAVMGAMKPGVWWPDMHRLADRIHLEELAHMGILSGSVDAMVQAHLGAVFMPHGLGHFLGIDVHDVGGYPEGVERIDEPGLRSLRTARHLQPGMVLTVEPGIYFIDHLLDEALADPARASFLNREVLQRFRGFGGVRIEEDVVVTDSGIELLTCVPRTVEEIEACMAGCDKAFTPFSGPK

Prolyl endopeptidase FAP = target: T2, Prolyl endopeptidase FAP (Homo sapiens, UniProt Q12884); test: Inhibition of FAP
T2 sequence (Q12884 whole entry): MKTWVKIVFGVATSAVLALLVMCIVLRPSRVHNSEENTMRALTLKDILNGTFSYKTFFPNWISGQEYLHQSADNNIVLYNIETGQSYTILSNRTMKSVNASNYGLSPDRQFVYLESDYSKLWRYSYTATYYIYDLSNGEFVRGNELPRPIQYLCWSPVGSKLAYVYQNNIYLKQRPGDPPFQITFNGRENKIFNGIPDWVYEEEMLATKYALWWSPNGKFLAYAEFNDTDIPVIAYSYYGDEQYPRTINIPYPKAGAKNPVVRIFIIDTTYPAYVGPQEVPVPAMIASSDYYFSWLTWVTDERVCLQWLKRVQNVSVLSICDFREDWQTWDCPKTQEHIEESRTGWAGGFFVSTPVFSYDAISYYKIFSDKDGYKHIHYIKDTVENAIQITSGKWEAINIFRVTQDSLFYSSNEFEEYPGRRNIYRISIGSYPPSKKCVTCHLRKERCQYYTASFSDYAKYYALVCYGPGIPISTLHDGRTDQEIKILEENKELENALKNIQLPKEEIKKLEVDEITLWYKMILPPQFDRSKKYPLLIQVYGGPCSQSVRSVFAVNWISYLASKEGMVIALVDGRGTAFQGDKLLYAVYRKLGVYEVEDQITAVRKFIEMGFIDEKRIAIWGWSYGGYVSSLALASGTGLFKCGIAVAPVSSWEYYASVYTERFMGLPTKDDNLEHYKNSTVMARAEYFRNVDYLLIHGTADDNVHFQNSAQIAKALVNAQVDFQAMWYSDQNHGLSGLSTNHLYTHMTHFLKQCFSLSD

Dipeptidyl peptidase 4 [1] = target: T3, Dipeptidyl peptidase 4 (Homo sapiens, UniProt P27487); test: Inhibition of DPP4 in presence of 50% human serum
Dipeptidyl peptidase 4 [2] = target: T3, Dipeptidyl peptidase 4; test: Inhibition of DPP4
Dipeptidyl peptidase 9 = Dipeptidyl peptidase 9 (Homo sapiens, UniProt Q86TI2); test: Inhibition of DPP9
Dipeptidyl peptidase 8 = Dipeptidyl peptidase 8 (Homo sapiens, UniProt Q6V1X1); test: Inhibition of DPP8
[3] = Plasma clearance in rat at 1 mg/kg, iv or 2 mg/kg, po; type: ADME, organism-based
[4] = Cmax in rat at 2 mg/kg, po; type: ADME, organism-based; parameters: dose 2 mg/kg, route oral; details: in vivo
[5] = Cmax in dog at 2 mg/kg, po; type: ADME, organism-based, Canis lupus familiaris; parameters: dose 2 mg/kg, route oral; details: in vivo
[6] = Half life in rat at 1 mg/kg, iv or 2 mg/kg, po; type: ADME, organism-based; details: in vivo
[7] = Plasma clearance in dog at 1 mg/kg, iv or 2 mg/kg, po; type: ADME, organism-based, Canis lupus familiaris
Rattus norvegicus = test: AUC in rat at 2 mg/kg, po normalized to 1 mg/kg; type: ADME, organism-based, Plasma; details: in vivo
Canis familiaris = test: AUC in dog at 2 mg/kg, po normalized to 1 mg/kg; type: ADME, organism-based, Canis lupus familiaris, Plasma; details: in vivo
[8] = Half life in dog at 1 mg/kg, iv or 2 mg/kg, po; type: ADME, organism-based, Canis lupus familiaris; details: in vivo
[9] = Bioavailability in rat at 1 mg/kg, iv and 2 mg/kg, po; type: ADME, organism-based; details: in vivo
[10] = target: Voltage-dependent L-type calcium channel subunit alpha-1S (Oryctolagus cuniculus, UniProt P07293); test: Inhibition of rabbit skeletal muscle L-type calcium channel
Summary of the method: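 Rabbit skeletal muscle membranes (40-70 µg) with [3H]-diltiazem (20 nM final) in 50 mM Tris pH 7.4. Serially diluted compound added; incubated 60 min at room temperature with shaking. Filtered through PEI-soaked filters, washed three times with ice-cold buffer, then counted. Nonspecific binding in 20 µM unlabeled diltiazem; total binding with DMSO only.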

[11] = target: Voltage-gated inwardly rectifying potassium channel KCNH2 (Homo sapiens, UniProt Q12809); test: Inhibition of hERG; type: toxicity
[12] = target: Sodium channel protein type 5 subunit alpha (Homo sapiens, UniProt Q14524); test: Inhibition of human cardiac sodium channel
Summary of the method: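 Membranes from HEK293 cells stably expressing human cardiac Na+ channel hNav1.5 (40-80 µg), with [3H]-BPBTS (1 nM final), in 20 mM Tris-HCl pH 7.4 with 0.01 mg/mL bacitracin. Incubated 16 h at room temperature with shaking, then filtered and scintillation counted. Nonspecific binding was taken with 5 µM unlabeled ligand; total binding with DMSO only.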

[13] = Bioavailability in dog at 1 mg/kg, iv and 2 mg/kg, po; type: ADME, organism-based, Canis lupus familiaris; details: in vivo

Chain of Xaa-Pro aminopeptidase 1 (Q9NQW7 whole entry): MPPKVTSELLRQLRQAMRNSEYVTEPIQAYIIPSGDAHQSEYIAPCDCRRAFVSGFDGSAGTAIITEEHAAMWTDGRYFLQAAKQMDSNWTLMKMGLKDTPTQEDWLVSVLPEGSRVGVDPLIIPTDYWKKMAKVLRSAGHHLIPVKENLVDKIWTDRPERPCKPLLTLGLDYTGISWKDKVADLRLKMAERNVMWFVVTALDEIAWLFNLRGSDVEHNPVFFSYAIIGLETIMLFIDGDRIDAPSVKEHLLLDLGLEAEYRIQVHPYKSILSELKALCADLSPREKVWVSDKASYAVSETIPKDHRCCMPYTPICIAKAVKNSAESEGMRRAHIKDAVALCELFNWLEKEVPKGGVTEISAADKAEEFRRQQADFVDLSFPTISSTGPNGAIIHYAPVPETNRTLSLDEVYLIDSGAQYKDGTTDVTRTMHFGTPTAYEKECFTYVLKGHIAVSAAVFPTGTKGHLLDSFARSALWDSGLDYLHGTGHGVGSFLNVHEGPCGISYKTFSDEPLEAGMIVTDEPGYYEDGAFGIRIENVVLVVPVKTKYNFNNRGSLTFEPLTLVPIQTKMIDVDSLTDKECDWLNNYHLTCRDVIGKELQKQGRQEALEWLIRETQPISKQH
T3 sequence (P27487 whole entry): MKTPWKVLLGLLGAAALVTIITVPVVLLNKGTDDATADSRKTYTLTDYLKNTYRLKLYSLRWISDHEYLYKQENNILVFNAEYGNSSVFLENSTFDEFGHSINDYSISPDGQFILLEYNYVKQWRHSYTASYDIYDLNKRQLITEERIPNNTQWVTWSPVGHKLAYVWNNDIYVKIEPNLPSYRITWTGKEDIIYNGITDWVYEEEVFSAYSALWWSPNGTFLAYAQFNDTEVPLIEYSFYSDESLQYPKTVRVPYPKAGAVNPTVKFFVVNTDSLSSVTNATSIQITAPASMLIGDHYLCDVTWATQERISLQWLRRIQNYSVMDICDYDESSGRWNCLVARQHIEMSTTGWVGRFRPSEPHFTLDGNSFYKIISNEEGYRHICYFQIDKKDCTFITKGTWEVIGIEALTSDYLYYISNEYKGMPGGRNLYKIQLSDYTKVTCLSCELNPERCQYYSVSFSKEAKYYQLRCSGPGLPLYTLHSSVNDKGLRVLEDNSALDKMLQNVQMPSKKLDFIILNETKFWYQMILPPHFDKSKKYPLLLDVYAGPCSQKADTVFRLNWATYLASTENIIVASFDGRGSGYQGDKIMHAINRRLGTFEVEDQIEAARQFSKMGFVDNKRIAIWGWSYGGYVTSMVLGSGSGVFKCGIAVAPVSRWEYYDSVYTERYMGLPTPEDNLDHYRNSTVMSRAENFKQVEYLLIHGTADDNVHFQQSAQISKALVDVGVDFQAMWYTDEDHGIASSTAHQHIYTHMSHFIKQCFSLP
Chain of Dipeptidyl peptidase 9 (Q86TI2 whole entry): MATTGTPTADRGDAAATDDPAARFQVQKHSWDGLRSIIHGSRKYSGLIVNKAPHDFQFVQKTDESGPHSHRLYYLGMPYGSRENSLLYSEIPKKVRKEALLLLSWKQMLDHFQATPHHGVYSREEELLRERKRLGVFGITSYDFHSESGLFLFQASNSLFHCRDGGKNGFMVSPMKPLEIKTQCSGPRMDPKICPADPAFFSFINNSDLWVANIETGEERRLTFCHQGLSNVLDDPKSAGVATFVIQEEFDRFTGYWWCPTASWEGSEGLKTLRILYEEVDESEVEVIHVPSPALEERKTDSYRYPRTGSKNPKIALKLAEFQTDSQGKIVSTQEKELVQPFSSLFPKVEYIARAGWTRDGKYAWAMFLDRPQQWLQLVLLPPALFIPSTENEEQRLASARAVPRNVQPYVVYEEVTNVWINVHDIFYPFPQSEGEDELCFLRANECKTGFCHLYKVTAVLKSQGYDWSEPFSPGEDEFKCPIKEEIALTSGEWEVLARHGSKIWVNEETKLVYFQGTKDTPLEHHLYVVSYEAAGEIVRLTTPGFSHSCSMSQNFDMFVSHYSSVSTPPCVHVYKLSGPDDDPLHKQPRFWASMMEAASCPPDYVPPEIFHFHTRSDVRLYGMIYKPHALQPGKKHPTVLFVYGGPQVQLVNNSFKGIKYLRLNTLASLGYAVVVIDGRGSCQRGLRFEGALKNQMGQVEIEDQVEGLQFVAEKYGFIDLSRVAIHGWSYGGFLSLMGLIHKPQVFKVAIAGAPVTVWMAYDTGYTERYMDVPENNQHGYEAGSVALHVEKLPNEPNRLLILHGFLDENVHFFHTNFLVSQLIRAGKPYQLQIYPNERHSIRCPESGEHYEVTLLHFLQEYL
Chain of Dipeptidyl peptidase 8 (Q6V1X1 whole entry): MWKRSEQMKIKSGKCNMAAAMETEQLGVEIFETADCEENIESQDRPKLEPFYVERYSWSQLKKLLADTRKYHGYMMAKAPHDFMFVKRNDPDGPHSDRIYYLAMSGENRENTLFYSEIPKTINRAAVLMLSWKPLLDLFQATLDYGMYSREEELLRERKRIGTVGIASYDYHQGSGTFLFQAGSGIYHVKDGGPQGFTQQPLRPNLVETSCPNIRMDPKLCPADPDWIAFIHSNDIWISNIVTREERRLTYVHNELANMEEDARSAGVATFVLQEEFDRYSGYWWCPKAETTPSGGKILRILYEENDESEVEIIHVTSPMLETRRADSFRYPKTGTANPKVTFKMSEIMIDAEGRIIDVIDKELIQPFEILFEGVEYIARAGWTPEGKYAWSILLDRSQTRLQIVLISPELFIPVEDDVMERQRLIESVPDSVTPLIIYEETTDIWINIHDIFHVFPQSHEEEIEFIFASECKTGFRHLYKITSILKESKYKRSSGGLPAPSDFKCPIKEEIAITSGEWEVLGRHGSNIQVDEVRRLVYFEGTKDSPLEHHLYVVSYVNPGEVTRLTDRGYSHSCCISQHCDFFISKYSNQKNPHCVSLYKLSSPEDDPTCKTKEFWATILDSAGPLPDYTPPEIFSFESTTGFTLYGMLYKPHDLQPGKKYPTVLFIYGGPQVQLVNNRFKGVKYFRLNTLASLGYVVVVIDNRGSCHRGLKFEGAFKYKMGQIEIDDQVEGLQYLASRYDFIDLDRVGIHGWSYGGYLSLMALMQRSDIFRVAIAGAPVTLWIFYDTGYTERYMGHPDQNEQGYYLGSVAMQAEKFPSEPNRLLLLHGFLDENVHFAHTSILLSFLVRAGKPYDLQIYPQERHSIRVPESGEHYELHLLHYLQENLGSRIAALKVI
Chain of Voltage-dependent L-type calcium channel subunit alpha-1S (P07293 whole entry): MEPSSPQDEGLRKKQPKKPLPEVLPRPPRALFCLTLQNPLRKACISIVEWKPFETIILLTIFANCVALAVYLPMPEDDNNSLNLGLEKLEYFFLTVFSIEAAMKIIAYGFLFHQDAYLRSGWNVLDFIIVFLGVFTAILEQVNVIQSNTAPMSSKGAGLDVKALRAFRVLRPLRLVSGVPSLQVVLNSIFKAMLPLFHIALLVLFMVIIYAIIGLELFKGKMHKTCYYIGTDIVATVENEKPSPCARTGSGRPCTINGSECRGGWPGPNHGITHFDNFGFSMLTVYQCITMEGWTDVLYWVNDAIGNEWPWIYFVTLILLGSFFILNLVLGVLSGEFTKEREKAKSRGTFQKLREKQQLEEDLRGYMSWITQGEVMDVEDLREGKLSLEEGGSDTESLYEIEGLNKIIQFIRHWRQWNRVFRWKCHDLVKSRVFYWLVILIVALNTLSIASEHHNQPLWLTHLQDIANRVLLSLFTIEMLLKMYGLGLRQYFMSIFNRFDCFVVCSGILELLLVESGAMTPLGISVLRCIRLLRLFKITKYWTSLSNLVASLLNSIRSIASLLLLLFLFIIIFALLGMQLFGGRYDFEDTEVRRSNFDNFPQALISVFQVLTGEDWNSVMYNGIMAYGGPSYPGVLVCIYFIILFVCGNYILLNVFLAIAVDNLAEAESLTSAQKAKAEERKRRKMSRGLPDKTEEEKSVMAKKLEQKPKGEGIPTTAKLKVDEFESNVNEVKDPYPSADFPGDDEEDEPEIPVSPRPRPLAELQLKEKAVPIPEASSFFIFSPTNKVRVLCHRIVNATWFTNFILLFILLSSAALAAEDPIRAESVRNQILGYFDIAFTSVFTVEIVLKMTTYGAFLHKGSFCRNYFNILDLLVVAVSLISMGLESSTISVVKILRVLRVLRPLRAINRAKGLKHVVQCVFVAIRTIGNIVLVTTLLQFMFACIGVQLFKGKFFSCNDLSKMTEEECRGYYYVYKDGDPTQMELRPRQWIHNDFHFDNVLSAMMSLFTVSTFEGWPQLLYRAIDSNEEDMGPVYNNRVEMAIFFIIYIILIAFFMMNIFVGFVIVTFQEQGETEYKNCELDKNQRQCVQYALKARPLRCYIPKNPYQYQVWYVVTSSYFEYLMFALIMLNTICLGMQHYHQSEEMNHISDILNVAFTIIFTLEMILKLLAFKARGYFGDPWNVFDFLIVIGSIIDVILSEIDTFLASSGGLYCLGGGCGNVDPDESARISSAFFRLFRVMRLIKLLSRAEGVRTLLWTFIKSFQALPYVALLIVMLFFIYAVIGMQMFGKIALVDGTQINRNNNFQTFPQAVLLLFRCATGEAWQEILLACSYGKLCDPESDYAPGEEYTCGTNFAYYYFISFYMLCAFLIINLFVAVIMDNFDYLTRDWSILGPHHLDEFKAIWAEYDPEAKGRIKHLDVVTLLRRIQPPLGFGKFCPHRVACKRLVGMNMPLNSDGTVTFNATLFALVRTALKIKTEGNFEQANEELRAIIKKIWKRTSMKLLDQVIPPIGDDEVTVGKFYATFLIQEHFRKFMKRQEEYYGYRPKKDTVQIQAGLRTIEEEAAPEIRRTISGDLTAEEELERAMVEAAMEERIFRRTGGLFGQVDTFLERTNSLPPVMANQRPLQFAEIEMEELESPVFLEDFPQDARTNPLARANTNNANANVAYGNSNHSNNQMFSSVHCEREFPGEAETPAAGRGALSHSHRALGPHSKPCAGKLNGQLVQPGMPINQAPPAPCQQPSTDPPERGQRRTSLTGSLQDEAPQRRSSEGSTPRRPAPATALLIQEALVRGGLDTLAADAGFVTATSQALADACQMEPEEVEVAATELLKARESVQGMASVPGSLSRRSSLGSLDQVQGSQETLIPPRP

Row | Compound | pIC50 (Xaa-Pro aminopeptidase 1) | pIC50 (Dipeptidyl peptidase 2) | pIC50 (Xaa-Pro dipeptidase) | pIC50 (Prolyl endopeptidase FAP) | pIC50 (Dipeptidyl peptidase 4 [1]) | pIC50 (Dipeptidyl peptidase 4 [2]) | pIC50 (Dipeptidyl peptidase 9) | pIC50 (Dipeptidyl peptidase 8) | clearance [3] [mL/min/kg] | Cmax [4] [µM] | Cmax [5] [µM] | half-life [6] [h] | clearance [7] [mL/min/kg] | AUC (Rattus norvegicus) [µM·h] | AUC (Canis familiaris) [µM·h] | half-life [8] [h] | bioavailability [9] [%] | other results
1 | CN(C)C(=O)[C@@H](c1ccc(-c2ccn3ncnc3c2)cc1)[C@H](N)C(=O)N1CCC(F)(F)C1.O=C(O)C(F)(F)F | < 4.40 | 4.59 | < 4.40 | < 4.40 | 7.47 | 8.21 | < 4.00 | < 4.00 | 1.8 | 7.8 | 9.5 | 1.1 | 1.5 | 15 | 20 | 3.4 | 69 | pIC50 [10]: 4.27; pIC50 [11]: 4.80; pIC50 [12]: < 4.00; bioavailability [13]: 81%
2 | CN(C)C(=O)[C@@H](c1ccc(-c2ccc3ncnn3c2)cc1)[C@H](N)C(=O)N1CC(F)C1.O=C(O)C(F)(F)F | < 4.40 | < 4.00 | < 4.40 | < 4.40 | 7.39 | 8.57 | < 4.00 | < 4.00 | 7.3 | 2.4 | 4 | 2.1 | 6.1 | 2.2 | 6.9 | 2 | 37 | bioavailability [13]: 100%
3 | CN(C)C(=O)[C@@H](c1ccc(-c2ccc3ncnn3c2)cc1)[C@H](N)C(=O)N1CCCC1.O=C(O)C(F)(F)F | < 4.40 | < 4.00 | < 4.40 | < 4.40 | 7.20 | 8.28 | 4.85 | < 4.00 | 7.7 | 2.1 | 5.9 | 1.6 | 5.9 | 2.9 | 6.8 | 1.1 | 46 | bioavailability [13]: 98%
4 | CN(C)C(=O)[C@@H](c1ccc(-c2ccn3nccc3n2)cc1)[C@H](N)C(=O)N1CC[C@H](F)C1.O=C(O)C(F)(F)F | < 4.40 | 4.20 | < 4.40 | < 4.40 | 7.28 | 8.10 | < 4.00 | < 4.00 | 3.3 | 3.9 | – | 4.3 | – | 5.6 | – | – | 46 | –
5 | CN(C)C(=O)[C@@H](c1ccc(-c2ccn3ncnc3c2)cc1)[C@H](N)C(=O)N1CC[C@H](F)C1.O=C(O)C(F)(F)F | < 4.40 | 4.85 | < 4.40 | < 4.40 | 7.46 | 8.28 | < 4.00 | < 4.00 | 10 | 0.6 | – | 1.7 | – | 0.83 | – | – | 21 | –
6 | CN(C)C(=O)[C@@H](c1ccc(-c2ccn3nccc3n2)cc1)[C@H](N)C(=O)N1CCC(F)(F)C1.O=C(O)C(F)(F)F | < 4.40 | 4.74 | < 4.40 | < 4.40 | 7.24 | 8.12 | < 4.00 | < 4.00 | 1.4 | 8.9 | 22 | 2.7 | 1 | 24 | 38 | 3.1 | 79 | pIC50 [10]: 4.82; pIC50 [12]: 4.22; bioavailability [13]: 100%

More lines, main results first:

Row | pIC50 (Xaa-Pro aminopeptidase 1) | pIC50 (Dipeptidyl peptidase 2) | pIC50 (Xaa-Pro dipeptidase) | pIC50 (Prolyl endopeptidase FAP) | pIC50 (Dipeptidyl peptidase 4 [1]) | pIC50 (Dipeptidyl peptidase 4 [2]) | pIC50 (Dipeptidyl peptidase 9) | pIC50 (Dipeptidyl peptidase 8) | clearance [3] [mL/min/kg] | Cmax [4] [µM] | Cmax [5] [µM] | half-life [6] [h] | clearance [7] [mL/min/kg] | AUC (Rattus norvegicus) [µM·h] | AUC (Canis familiaris) [µM·h] | half-life [8] [h] | bioavailability [9] [%] | Compound | other results
7 | < 4.40 | < 4.00 | < 4.40 | < 4.40 | 6.75 | 7.89 | < 4.00 | < 4.00 | – | – | – | – | – | – | – | – | – | CN(C)C(=O)[C@@H](c1ccc(-c2ccc3nccn3n2)cc1)[C@H](N)C(=O)N1CC[C@H](F)C1 | –
8 | < 4.40 | < 4.00 | < 4.40 | < 4.40 | – | – | < 4.00 | < 4.00 | 7 | 2.3 | 6.6 | 2 | 3.1 | 2.4 | 12 | 2.4 | – | CN(C)C(=O)[C@@H](c1ccc(-c2ccc3ncnn3c2)cc1)[C@H](N)C(=O)N1CC[C@H](F)C1.O=C(O)C(F)(F)F | –
9 | < 4.40 | < 4.00 | < 4.40 | < 4.40 | 7.80 | 8.39 | < 4.00 | < 4.00 | 34 | 0.008 | – | 1.1 | – | 0.009 | – | – | 0.76 | CN(C)C(=O)[C@@H](c1ccc(-c2ccc3nncn3c2)cc1)[C@H](N)C(=O)N1CC[C@H](F)C1.O=C(O)C(F)(F)F | –
10 | < 4.40 | < 4.00 | < 4.40 | < 4.40 | 6.65 | 7.66 | < 4.00 | < 4.00 | – | – | – | – | – | – | – | – | – | Cc1nc2ccc(-c3ccc([C@H](C(=O)N(C)C)[C@H](N)C(=O)N4CC[C@H](F)C4)cc3)cn2n1 | –
11 | < 4.40 | < 4.00 | < 4.40 | < 4.40 | 7.10 | 8.10 | < 4.00 | < 4.00 | 15 | 0.021 | – | 1.2 | – | 0.048 | – | – | 2 | CN(C)C(=O)[C@@H](c1ccc(-c2ccc(=O)n(C)c2)cc1)[C@H](N)C(=O)N1CC[C@H](F)C1.O=C(O)C(F)(F)F | –
12 | < 4.40 | < 4.00 | < 4.40 | < 4.40 | 7.21 | 8.07 | < 4.00 | < 4.00 | – | – | – | – | – | – | – | – | – | Cc1c(-c2ccc([C@H](C(=O)N(C)C)[C@H](N)C(=O)N3CC[C@H](F)C3)cc2)ccc2ncnn12 | –
13 | < 4.40 | < 4.00 | < 4.40 | < 4.40 | 6.19 | 6.82 | < 4.00 | < 4.00 | – | – | – | – | – | – | – | – | – | Cc1cc(-c2ccc([C@H](C(=O)N(C)C)[C@H](N)C(=O)N3CC[C@H](F)C3)cc2)cn2ncnc12 | –
14 | < 4.40 | < 4.00 | < 4.40 | < 4.40 | 6.88 | 7.89 | < 4.00 | < 4.00 | – | – | – | – | – | – | – | – | – | CN(C)C(=O)[C@@H](c1ccc(-c2ccc3nccn3c2)cc1)[C@H](N)C(=O)N1CC[C@H](F)C1 | –
